Data from article PMC10784704 (The Journal of Biological Chemistry, 2023).

T1: neutrophil elastase (NE) (Homo sapiens, UniProt P08246)
T1 sequence (P08246 30-267): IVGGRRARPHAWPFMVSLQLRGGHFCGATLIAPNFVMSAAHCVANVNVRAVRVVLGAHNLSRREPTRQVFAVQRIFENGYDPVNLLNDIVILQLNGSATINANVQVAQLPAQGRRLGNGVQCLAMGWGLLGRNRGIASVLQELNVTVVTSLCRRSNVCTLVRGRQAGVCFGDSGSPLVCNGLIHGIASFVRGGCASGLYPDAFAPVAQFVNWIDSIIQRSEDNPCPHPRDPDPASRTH


Biological target: T1, neutrophil elastase (NE)
Test: Longitudinal NE digestion of rCBG and asialo-rCBG
Format: in vitro ADME
Settings: rCBG/NE 25:1 (w/w), on ice, 480 s incubation period; trypsin digest, LC-MS/MS
Method in brief: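 Recombinant CBG, native or desialylated with neuraminidase A (40 U, overnight, 37 °C), digested with NE at 25:1 (w/w) on ice for 15, 30, 60, 120, 240 and 480 s. Stopped with 1 mM PMSF (8 min, ice), reduced with DTT, alkylated with IAA, and trypsin-digested at 20:1 (w/w) overnight at 37 °C. LC-MS/MS tracked intact and cleaved RCL peptides (unoccupied, sialo- and asialo-O-glycosylated). Mean + SD, n = 3.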

Molecule	Effect of Thr345 O-glycans on NE proteolysis reaction
rCBG: Polyhistidine-tagged recombinant human CBG expressed in HEK293 cells (Sino Biological) (protein, UniProt P08185 23-405, looked up, polyhistidine tag) Corticosteroid-binding …: MDPNAAYVNMSNHHRGLASANVDFAFSLYKHLVALSPKKNIFISPVSISMALAMLSLGTCGHTRAQLLQGLGFNLTERSETEIHQGFQHLHQLFAKSDTSLEMTMGNALFLDGSLELLESFSADIKHYYESEVLAMNFQDWATASRQINSYVKNKTQGKIVDLFSGLDSPAILVLVNYIFFKGTWTQPFDLASTREENFYVDETTVVKVPMMLQSSTISYLHDSELPCQLVQMNYVGNGTVFFILPDKGKMNTVIAALSRDTINRWSAGLTSSQVDLYIPKVTISGVYDLGDVLEEMGIADLFTNQANFSRITQDAQLKSSKVVHKAVLQLNEEGVDTAGSTGVTLNLTSKPIILRFNQPFIIMIFDHFTWSSLFLARVMNPV	strongly inhibit
asialo-rCBG: sialic acid-deficient glycoform of rCBG generated through exhaustive sialidase (neuraminidase A) treatment (protein, UniProt P08185 23-405, looked up, His tag; desialylated by neuraminidase) Corticosteroid-binding …: MDPNAAYVNMSNHHRGLASANVDFAFSLYKHLVALSPKKNIFISPVSISMALAMLSLGTCGHTRAQLLQGLGFNLTERSETEIHQGFQHLHQLFAKSDTSLEMTMGNALFLDGSLELLESFSADIKHYYESEVLAMNFQDWATASRQINSYVKNKTQGKIVDLFSGLDSPAILVLVNYIFFKGTWTQPFDLASTREENFYVDETTVVKVPMMLQSSTISYLHDSELPCQLVQMNYVGNGTVFFILPDKGKMNTVIAALSRDTINRWSAGLTSSQVDLYIPKVTISGVYDLGDVLEEMGIADLFTNQANFSRITQDAQLKSSKVVHKAVLQLNEEGVDTAGSTGVTLNLTSKPIILRFNQPFIIMIFDHFTWSSLFLARVMNPV	strongly inhibit
